# HTR1E agonist: activates the human 5-HT1E serotonin receptor | actives 0.69% (n = 65,000) | activation, % at 6 µM | AID 574 | CHO 5-HT1E Ga15 NFAT-bla reporter, FRET; 0% DMSO wells, 100% control agonist wells;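 active = activation above a set limit, the screen-wide mean activation plus 3 SD, cut at about 8.5% in these data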
# HTR1A agonist: activates the human 5-HT1a serotonin receptor; CHO 5-HT1a Ga15 NFAT-bla reporter, FRET ratio; 0% basal, 100% maximal reference agonist; P08908; activation, % at 10 µM; actives 0.56% (n = 65,000);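 active = activation above the screen-wide mean activation plus 3 SD, cut at about 19% in these data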
# Target sequence (P08908 whole entry, looked up): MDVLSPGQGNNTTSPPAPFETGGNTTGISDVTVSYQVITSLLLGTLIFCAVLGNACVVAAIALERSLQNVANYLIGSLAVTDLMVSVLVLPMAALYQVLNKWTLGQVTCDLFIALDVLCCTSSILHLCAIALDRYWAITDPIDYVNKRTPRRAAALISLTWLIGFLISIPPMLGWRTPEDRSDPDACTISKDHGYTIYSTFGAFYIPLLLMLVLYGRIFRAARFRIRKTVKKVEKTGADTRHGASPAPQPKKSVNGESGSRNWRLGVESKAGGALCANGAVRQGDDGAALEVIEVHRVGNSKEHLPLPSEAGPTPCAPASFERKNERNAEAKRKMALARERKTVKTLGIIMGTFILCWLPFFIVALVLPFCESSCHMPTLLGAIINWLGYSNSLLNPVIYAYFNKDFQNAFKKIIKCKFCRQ
# HTR1E antagonist: 5-HT1E (human) receptor antagonism. CHO 5-HT1E Ga15 NFAT-bla reporter, FRET, antagonist. actives 0.99% (n = 65,000). inhibition, % at 6 µM. AID 571. P28566;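 active = inhibition above a set limit, the mean inhibition across every tested compound plus 3 SD, cut at about 29% in these data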;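 note: signal is the 460 over 535 nm emission ratio of beta-lactamase substrate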
# Jurkat viability: cytotoxic compounds reducing Jurkat cell viability; actives 1.2% (n = 56,000); inhibition, % at 4 µM; Jurkat E6.1 viability, ATP luminescence, 48 h;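 active = inhibition above the mean inhibition of all tested compounds plus 3 SD, cut at about 28% in these data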
# 5-HT1A blocker: blocks the human serotonin 5-HT1a receptor. actives 0.68% (n = 62,000). inhibition, % at 10 µM. CHO 5-HT1a Ga15 NFAT-bla reporter, antagonist mode;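 active = inhibition above the mean of all tested compounds plus 3 SD, cut at about 43% in these data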;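 note: receptor stimulated by 5-CT agonist at 100 nM near EC80; beta-lactamase reporter measured by ratiometric fluorescence of a cleavable substrate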
# HEK293 NFkB inh: inhibitors of the PMA/ionomycin-induced NF-kB reporter in HEK293 cells; inhibition, % at 3 µM; actives 0.21% (n = 62,000); HEK-293 NF-kB luciferase reporter, luminescence;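 active = inhibition above the mean of all tested compounds plus 3 SD, cut at about 40% in these data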
#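 Signal: luciferase luminescence; Material: HEK-293 cells with stable firefly luciferase reporter driven by four HIV NF-kB elements; Probe or stimulus: PMA with ionomycin; Replication: tested once; Times: 1 h compound pretreatment, then 16 h stimulation at 37 °C, 5% CO2; Benchmarks: DMSO and 10 µM reference inhibitor; Evaluation: per-plate % inhibition versus controls.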
# Numbers stand for hits; i = inactive; nt = not tested or not shown. Most compounds without a hit are left out; they make up all but 3.3% or so of the library.
SMILES,HTR1E agonist,HTR1A agonist,HTR1E antagonist,Jurkat viability,5-HT1A blocker,HEK293 NFkB inh
CN(C)CCN(Cc1ccccc1)c1ccnc(N(C)C)c1C#N,21,i,i,i,i,i
CC1Cc2ccccc2N1S(=O)(=O)c1cccs1 (stereo not drawn),i,i,i,i,i,i
CCOc1ccc(S(=O)(=O)Nc2cc(OC)ccc2OC)cc1,i,i,64.8,95.5,52.1,i
Cc1ccc(C)c(N2CCN(CC(=O)Nc3ccc4[nH]c(=O)[nH]c4c3)CC2)c1,22.7,i,i,i,i,i
Cc1ccccc1N1CCN(Cc2cccc(C(=O)O)c2)CC1,21.8,i,i,i,i,i
COc1cccc2sc(Nc3nc(-c4ccccn4)cs3)nc12,i,i,69.3,92.1,66.2,i
Cc1cc(C)nc(SCC(=O)Nc2ccc(N3CCOCC3)c(Cl)c2)n1,i,i,i,58,i,i
COCCn1c(SCC(=O)c2ccc(F)cc2)nnc1C(C)C,i,i,i,i,i,i
Cc1c(S(=O)(=O)N2CCc3ccccc3C2)c(=O)n(C)c(=O)n1C,i,i,i,i,i,i
O=c1c2ccccc2nc(N2CCN(c3ccccc3)CC2)n1Cc1ccccc1,i,i,i,i,47,i
O=C(NCc1cccs1)c1nc2c(nnn2Cc2ccccc2Cl)c(=O)[nH]1,i,i,i,39.8,i,53.1
Cn1cnc2c1c(=O)n(CC(O)CO)c(=O)n2C (stereo not drawn),i,i,i,i,i,i
COc1cc2c(O)c3c(c(-c4ccc5c(c4)OCO5)c2cc1OC)C(=O)OC3,i,i,33.9,60.5,i,i
COc1ccccc1-c1nnc2n1N=C(C)CS2,i,i,i,i,i,i
COC(=O)C1=C(C)N(C)C(C)=C(C(=O)OC)C1c1ccccn1,i,i,i,i,i,i
Cc1cc(C)c2c(=O)n(-c3ccccc3)[nH]c2n1,13.3,i,i,i,i,i
CCOc1ccc2[nH]cc(C(=O)N3CCN(CC)CC3)c(=O)c2c1,i,i,i,i,i,i
OCCCc1nc2n(n1)C(c1cccs1)C=C(c1ccccc1)N2 (stereo not drawn),i,i,i,i,i,i
N=c1c2c(-c3ccccc3)c(-c3ccccc3)n(Cc3ccco3)c2ncn1Cc1ccco1,i,i,i,47.3,57.4,i
Cc1c(C(=O)c2no[n+]([O-])c2C(=O)c2cnn(C)c2C)cnn1C,i,i,i,i,46,i
CCOC(=O)N1CCC(NC(=O)c2ccc3c(c2)sc2nc(-c4cccc(OC)c4)cn23)CC1,i,i,i,34.6,i,i
CCCn1c2ccccc2c2nnc(SCC(=O)Nc3ncccn3)nc21,i,i,31.3,i,i,i
CCc1nnc(NC(=O)CSc2nnc(COc3ccccc3C)o2)s1,8.9,i,i,i,i,i
CCOc1ccc(C(C)=O)cc1CSc1nnc(-c2cccs2)n1CC1CCCO1 (stereo not drawn),i,i,i,i,i,i
CCOC(=O)c1[nH]c(C)c(C(=O)c2cc(F)ccc2F)c1C,i,i,56.1,88.4,49.7,42.3
SMILES,HTR1E agonist,HTR1A agonist,HTR1E antagonist,Jurkat viability,5-HT1A blocker,HEK293 NFkB inh
CC(C)Oc1cccc(C(=O)Nc2ccc(N3CCN(S(C)(=O)=O)CC3)cc2)c1,i,i,i,i,i,i
CCN1CCn2c1nc(N1CCCCC1)nc2=O,9.4,i,i,i,i,i
COc1ccc(C2=Nn3c(nnc3-c3ccccn3)SC2)cc1OC,i,i,39.0,nt,nt,nt
O=C(CSc1nnnn1C1CCCCC1)NCCc1ccccc1,i,i,i,i,i,i
COc1cccc2sc(Nc3nnc(-c4cccs4)o3)nc12,i,i,i,47.4,45.7,i
CC(C)C(=O)Nc1cc(=O)[nH]c2ncnn12,i,i,i,i,i,i
Cc1nn(-c2ccccc2)c(C)c1C(=O)Nc1nnc(-c2ccco2)o1,i,i,i,33.2,i,i
CCOC(=O)c1sc(Nc2nc3c(OC)cccc3s2)nc1C,13.4,27.9,i,i,i,i
Cc1cc(SCC#N)n2nc(C)c(-c3ccccc3)c2n1,i,i,57,i,i,i
Cc1sc2c(c1C)CN(Cc1ccco1)CN2C(=O)c1ccccc1,i,i,i,i,i,i
COc1cc(NC(=O)c2nnn(Cc3ccc(SC)cc3)c2N)cc(OC)c1,i,i,i,i,i,i
COc1ccc(N2C(=O)CCC(C(C)=O)=C2C)cc1,i,i,i,i,i,i
COC(=O)c1sc(=S)sc1C(=O)OC,i,i,i,i,i,i
COc1ccc(N2C(=O)C3CCCN3C2c2ccccc2OC)cc1 (stereo not drawn),i,i,i,i,i,i
COc1ccc(-c2cc(C(F)(F)F)nc(N3CCN(C)CC3)n2)cc1,18,i,i,nt,i,i
COc1ccc(N(CC(=O)NCc2cccs2)S(=O)(=O)c2c(C)nn(C)c2C)cc1,i,i,34,i,i,i
O=C(CCCc1nc(-c2ccc(Cl)cc2)no1)Nc1cccnc1,i,i,i,42.2,i,i
O=C(CCn1c(=O)oc2ccccc21)N1CCN(c2ccccc2Cl)CC1,i,i,i,69,i,i
Oc1ccc(CN2CCCc3ccccc32)c2cccnc12,i,i,i,i,i,i
Cc1cc(C)nc(N2CCC(C(=O)Nc3nnc(C)s3)CC2)n1,i,i,i,i,i,i
O=C(CSc1nc2ccccc2o1)Nc1ccc(N2CCOCC2)c(Cl)c1,i,i,i,i,i,i
COc1ccc(C(=O)NCC23C=CC(O2)C2C(=O)N(Cc4ccccc4)C(=O)C23)cc1 (stereo not drawn),i,i,i,i,i,i
Cc1cc(C(=O)COC(=O)c2n[nH]c3ccccc23)c(C)n1C,i,i,i,i,i,i
CCOc1nc(CC)nc(NC(=O)NS(=O)(=O)c2ccccc2Cl)n1,i,i,i,i,i,i
N#Cc1cc2c(=O)n3ccccc3nc2n(Cc2cccnc2)c1=N,i,i,i,nt,i,i
SMILES,HTR1E agonist,HTR1A agonist,HTR1E antagonist,Jurkat viability,5-HT1A blocker,HEK293 NFkB inh
CCOC(=O)c1ccccc1NC(=O)c1ccc(NS(C)(=O)=O)cc1,i,i,34,i,i,i
Cc1c(C(=O)OCC(=O)c2c(N)n(CC(C)C)c(=O)n(C)c2=O)oc2ccccc12,i,i,i,i,42.9,i
CCOC(=O)c1cnc(-n2nc(C)cc2C)nc1NC1CCCCC1,i,i,i,i,47.9,i
O=C1CC(N2CCN(S(=O)(=O)c3cccc(C(F)(F)F)c3)CC2)C(=O)N1Cc1ccccc1 (stereo not drawn),i,i,i,i,i,i
O=c1c2c3n(c(=O)nc2[nH]n1-c1ccccc1)CCCCC3,i,i,i,i,i,i
O=C(O)CSCCC(=O)Nc1ccc(F)cc1,i,i,i,nt,i,i
